According to ChEMBL document CHEMBL1145781, “Synthesis and structure-activity relationships of 5-amino-6-fluoro-1-[(1R,2S)-2-fluorocyclopropan-1-yl]-8-methylquinolonecarboxylic acid antibacterials having fluorinated 7-[(3R)-3-(1-aminocyclopropan-1-yl)pyrrolidin-1-yl] substituents” (J Med Chem, 2003):
Values after ≈ are worked out from the molar mass of the structure shown.

What was measured:
Staphylococcus aureus [1] = assay: Antibacterial activity was determined against clinically isolated Levofloxacin-methicillin resistant Staphylococcus aureus (LVFX-r MRSA) strains (74 strains); format: functional
Enterococcus sp. [2] = assay: Antibacterial activity was determined against clinically isolated vancomycin-A resistant enterococci (VRE) strains (33 strains); format: functional
Streptococcus pneumoniae [3] = assay: Antibacterial activity was determined against clinically isolated penicillin resistant Streptococcus pneumoniae (PRSP) strains (50 strains); format: functional
Enterococcus sp. [4] = assay: Antibacterial activity was determined against clinically isolated vancomycin-B resistant enterococci (VRE) strains (10 strains); format: functional
[5] = test system: Staphylococcus epidermidis; assay: Antibacterial activity was determined against Staphylococcus epidermis 56500 strain after incubation at 37 degrees C for 18 h; format: functional
Klebsiella pneumoniae = assay: Antibacterial activity was determined against Klebsiella pneumoniae type II strain after incubation at 37 degrees C for 18 h; format: functional
Enterococcus faecalis = assay: Antibacterial activity was determined against Enterococcus faecalis ATCC 19433 strain after incubation at 37 degrees C for 18 h; format: functional; conditions: ATCC 19433, 18 h
Staphylococcus aureus [6] = assay: Antibacterial activity was determined against Staphylococcus aureus FDA 209-P strain after incubation at 37 degrees C for 18 h; format: functional
Pseudomonas aeruginosa = assay: Antibacterial activity was determined against Pseudomonas aeruginosa PAO1 strain after incubation at 37 degrees C for 18 h; format: functional
Streptococcus pneumoniae [7] = assay: Antibacterial activity was determined against Streptococcus pneumoniae J-24 strain after incubation at 37 degrees C for 18 h; format: functional
Streptococcus mitis = assay: Antibacterial activity was determined against Streptococcus mitis IID685 strain after incubation at 37 degrees C for 18 h; format: functional
Escherichia coli = assay: Antibacterial activity was determined against Escherichia coli NIHJ strain after incubation at 37 degrees C for 18 h; format: functional
Streptococcus pyogenes = assay: Antibacterial activity was determined against Streptococcus pyogenes G-36 strain after incubation at 37 degrees C for 18 h; format: functional
Staphylococcus aureus [8] = assay: Antibacterial activity was determined against clinically isolated Levofloxacin-methicillin resistant Staphylococcus aureus (LVFX-r MRSA) strains (74 strains); Range= 0.5-128 ug/mL; format: functional
Procedure, shortened: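 Twofold broth microdilution in Mueller–Hinton broth, inoculum about 10^5 CFU per well. Plates incubated 18 h at 37 °C. MIC taken as the lowest concentration preventing visible growth. Organisms were clinical resistant Gram-positive isolates.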

[9] = Mortality was determined after 150 mg/kg dose administered intravenously to 5-week old male mice at a speed of 0.2 mL/min counted on day 7 for total 2 mice; format: ADME, organism-based; set-up: dose 150 mg/kg, route intravenous; conditions: mouse, in vivo, iv
Procedure, shortened: (§1)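 Male Slc:ddY mice, 5 weeks old. Compound dissolved in 0.1 N NaOH in saline at varied concentrations and given as a single IV injection at 0.2 mL/min, total volume 10 mL/kg body weight. Deaths counted on day 7 and reported as dead/tested.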

[10] = Mortality was determined after 100 mg/kg dose administered intravenously to 5-week old male mice at a speed of 0.2 mL/min counted on day 7 for total 5 mice; format: ADME, organism-based; set-up: dose 100 mg/kg, route intravenous; conditions: mouse, in vivo, iv; procedure, shortened: as §1
[11] = Toxicity was determined as presence of micronucleated reticulocytes (MNRET) in blood at 24 and 48 hr after 100 mg/kg dose administered intravenously to 5-week old male mice; negative.; format: organism-based; set-up: dose 100 mg/kg, route intravenous; conditions: mouse, in vivo, iv
[12] = Mortality was determined after 100 mg/kg dose administered intravenously to 5-week old male mice at a speed of 0.2 mL/min counted on day 7 for total 2 mice; format: ADME, organism-based; set-up: dose 100 mg/kg, route intravenous; conditions: mouse, in vivo, iv; procedure, shortened: as §1
[13] = Mortality was determined after 50 mg/kg dose administered intravenously to 5-week old male mice at a speed of 0.2 mL/min counted on day 7 for total 5 mice; format: ADME, organism-based; set-up: dose 50 mg/kg, route intravenous; conditions: mouse, in vivo, iv; procedure, shortened: as §1

| SMILES | MIC50 (Staphylococcus aureus [1]) [µg/mL] | MIC90 (Staphylococcus aureus [1]) [µg/mL] | MIC50 (Enterococcus sp. [2]) [µg/mL] | MIC90 (Enterococcus sp. [2]) [µg/mL] | MIC50 (Streptococcus pneumoniae [3]) [µg/mL] | MIC90 (Streptococcus pneumoniae [3]) [µg/mL] | MIC50 (Enterococcus sp. [4]) [µg/mL] | MIC90 (Enterococcus sp. [4]) [µg/mL] | MIC [5] [µg/mL] | MIC (Klebsiella pneumoniae) [µg/mL] | MIC (Enterococcus faecalis) [µg/mL] | MIC (Staphylococcus aureus [6]) [µg/mL] | MIC (Pseudomonas aeruginosa) [µg/mL] | MIC (Streptococcus pneumoniae [7]) [µg/mL] | MIC (Streptococcus mitis) [µg/mL] | MIC (Escherichia coli) [µg/mL] | MIC (Streptococcus pyogenes) [µg/mL] | also measured |
| --- | --- | --- | --- | --- | --- | --- | --- | --- | --- | --- | --- | --- | --- | --- | --- | --- | --- | --- |
| CN[C@H](CC(C)C)C(=O)N[C@H]1C(=O)N[C@@H](CC(N)=O)C(=O)N[C@H]2C(=O)N[C@H]3C(=O)N[C@H](C(=O)N[C@H](C(=O)O)c4cc(O)cc(O)c4-c4cc3ccc4O)[C@H](O)c3ccc(c(Cl)c3)Oc3cc2cc(c3O[C@@H]2O[C@H](CO)[C@@H](O)[C@H](O)[C@H]2O[C@H]2C[C@](C)(N)[C@H](O)[C@H](C)O2)Oc2ccc(cc2Cl)[C@H]1O [VANCOMYCIN] | 1 (≈ 0.69 µM) | 2 (≈ 1.38 µM) | > 128 | > 128 | 0.5 (≈ 0.345 µM) | 0.5 (≈ 0.345 µM) | > 128 | > 128 | – | – | – | – | – | – | – | – | – | – |
| O=C(O)c1cn(C2CC2)c2cc(N3CCNCC3)c(F)cc2c1=O [CIPROFLOXACIN] | – | – | – | – | – | – | – | – | 0.2 (≈ 0.604 µM) | 0.025 (≈ 0.0754 µM) | 0.78 (≈ 2.35 µM) | 0.05 (≈ 0.151 µM) | 0.05 (≈ 0.151 µM) | 0.39 (≈ 1.18 µM) | 0.78 (≈ 2.35 µM) | ≤ 0.003 | 1.56 (≈ 4.71 µM) | – |
| C[C@H]1COc2c(N3CCN(C)CC3)c(F)cc3c(=O)c(C(=O)O)cn1c23.C[C@H]1COc2c(N3CCN(C)CC3)c(F)cc3c(=O)c(C(=O)O)cn1c23.O [LEVOFLOXACIN] | – | – | – | – | – | – | – | – | – | – | – | – | – | – | – | – | – | MIC (Staphylococcus aureus [8]): 128 µg/mL |
| N[C@@H]1[C@H]2CN(c3nc4c(cc3F)c(=O)c(C(=O)O)cn4-c3ccc(F)cc3F)C[C@@H]12 [TROVAFLOXACIN] | – | – | – | – | – | – | – | – | 0.05 (≈ 0.12 µM) | 0.025 (≈ 0.06 µM) | 0.2 (≈ 0.48 µM) | 0.013 (≈ 0.0312 µM) | 0.2 (≈ 0.48 µM) | 0.05 (≈ 0.12 µM) | 0.1 (≈ 0.24 µM) | ≤ 0.003 | 0.2 (≈ 0.48 µM) | – |
| Cc1c(N2C[C@H](C3(N)CC3)C(F)(F)C2)c(F)c(N)c2c(=O)c(C(=O)O)cn([C@@H]3C[C@@H]3F)c12 | – | – | – | – | – | – | – | – | ≤ 0.003 | 0.013 (≈ 0.0286 µM) | 0.013 (≈ 0.0286 µM) | ≤ 0.003 | 0.2 (≈ 0.44 µM) | ≤ 0.003 | ≤ 0.003 | ≤ 0.003 | ≤ 0.003 | Dead [9]: 2; Dead [10]: 1; Toxicity [11]: Non-toxic |
| NCC[C@H](O)C(=O)N[C@@H]1C[C@H](N)[C@@H](O[C@H]2O[C@H](CN)CC[C@H]2N)[C@H](O)[C@H]1O[C@H]1O[C@H](CO)[C@@H](O)[C@H](N)[C@H]1O [ARBEKACIN] | 8 (≈ 14.5 µM) | 32 (≈ 57.9 µM) | 16 (≈ 29 µM) | 64 (≈ 116 µM) | 16 (≈ 29 µM) | 32 (≈ 57.9 µM) | 32 (≈ 57.9 µM) | > 128 | – | – | – | – | – | – | – | – | – | – |
| Cc1c(N2C[C@H](F)[C@@H](C3(N)CC3)C2)c(F)c(N)c2c(=O)c(C(=O)O)cn([C@@H]3C[C@@H]3F)c12 | – | – | – | – | – | – | – | – | ≤ 0.003 | 0.013 (≈ 0.0298 µM) | 0.013 (≈ 0.0298 µM) | ≤ 0.003 | 0.2 (≈ 0.458 µM) | ≤ 0.003 | ≤ 0.003 | ≤ 0.003 | ≤ 0.003 | Dead [12]: 2; Dead [9]: 2; Dead [13]: 0 |
| COc1c(N2CCNC(C)C2)c(F)cc2c(=O)c(C(=O)O)cn(C3CC3)c12 (stereo unspecified) [GATIFLOXACIN] | 4 (≈ 10.7 µM) | 32 (≈ 85.2 µM) | 16 (≈ 42.6 µM) | 32 (≈ 85.2 µM) | 0.25 (≈ 0.666 µM) | 0.25 (≈ 0.666 µM) | 2 (≈ 5.33 µM) | 16 (≈ 42.6 µM) | 0.2 (≈ 0.533 µM) | 0.05 (≈ 0.133 µM) | 0.39 (≈ 1.04 µM) | 0.05 (≈ 0.133 µM) | 0.39 (≈ 1.04 µM) | 0.2 (≈ 0.533 µM) | 0.2 (≈ 0.533 µM) | 0.006 (≈ 0.016 µM) | 0.39 (≈ 1.04 µM) | – |
